# The list is not random: actives were taken first. Their share in the collection is about 3.3%.
# Arrestin-AP2 inh = inhibitors of human beta-arrestin and AP2 interaction; hit rate 0.31% among 340,000; FITC-arrestin peptide / GST-AP2 beads, flow cytometry; AP2 beta2 appendage carries R879A mutation; inhibition, % at 10 µM;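 active = inhibition above a set limit, near 3 SD of compounds lacking own fluorescence, cut at about 54% in these data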;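 also: plate controls were DMSO wells for no effect and 5 µM unlabelled arrestin peptide for full effect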
#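 Material – GST-tagged AP2 beta2-adaptin appendage (R879A) on 4 µm glutathione beads · Probe or stimulus – fluorescein-tagged arrestin peptide at 50 nM final · Timing – 12 min plus 1 h, RT · Detection – bead flow cytometry, FITC channel · Read-out basis – inhibition as reduced fluorescein signal on beads, percent · Medium – PBS plus Tween 20 (0.05%) and BSA (0.1%)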
# PfM18AAP inh-1 = PfM18AAP enzyme inhibition. hit rate 1.2% among 290,000. inhibition, % at 7.35 µM. AID 1822. recombinant PfM18AAP, H-Glu-NHMec fluorogenic cleavage;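 active = inhibition above the campaign mean inhibition over all tested compounds plus 3 SD, cut at about 28% in these data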;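 also: 0% = plate median of test compound wells and 100% = 2 mM ZnCl2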
# NRP1-CendR mod = modulators of CendR peptide binding to human neuropilin-1 | O14786 | FAM-RPARPAR peptide binding to NRP-1, fluorescence polarization | inhibition, % at 25 µM | hit rate 0.85% among 360,000 | AID 602438;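 active = inhibition or corrected inhibition above about 18%, plus a signal ratio from 0.5 to 1.5, limit read from the data, passing the limit was not always enough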
# sPLA2-III inh = Inhibits HGIII-sPLA2 liposome hydrolysis, primary screen. inhibition, % at 12.2 µM. hit rate 0.56% among 370,000. QFRET BODIPY PC-A2 liposome hydrolysis, fluorescence;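 active = inhibition above mean plus 3 SD of compounds lying within the high and low control bounds, cut at about 19% in these data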;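 also: 0% = median of test compound wells and 100% = no enzyme DMSO wells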
# Lipid droplet = modulators of hepatic lipid droplet formation. hit rate 0.4% among 240,000. AML12 mouse hepatocytes, oleate lipid droplets, BODIPY imaging. inhibition, % at 6.5 µM;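 active = lipid droplet intensity inhibited by at least 50%, with more than 500 cells counted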
#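 material = mouse AML12 hepatocyte cell line, fixed after treatment | also added = 100 µM oleic acid challenge | doses = compound at 6.5 µM only | schedule = overnight exposure | technique = Image-based BODIPY and DAPI two-channel analysis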
# m5-HT2A agonist = agonists of mouse serotonin 5-HT2A receptor (HTR2A). P35363. CHO-K1 mHTR2A beta-arrestin complementation, luminescence; percent of 30 µM serotonin response. activation, % at 7.6 µM. hit rate 0.66% among 360,000. AID 624169;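 active = activation above a run cutoff, the mean activation of all tested compounds plus 3 SD, cut at about 14% in these data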;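 also: 0% = plate median of compound wells and 100% = 30 µM serotonin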
# PfM18AAP inh-2 = PfM18AAP inhibition, confirmation; shares compounds with PfM18AAP inh-1; recombinant PfM18AAP, H-Glu-NHMec fluorogenic cleavage; inhibition, % at 7.35 µM; hit rate 28% among 2,400;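 active = mean inhibition over replicate wells above the hit cutoff set for the earlier primary screen, cut at about 29% in these data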;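 also: 0% = median of test compound wells and 100% = 2 mM ZnCl2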
# CTSL1 confirm = Cathepsin L (human) inhibition, confirmation | shares compounds with PfM18AAP inh-1 | purified cathepsin L1, Z-Leu-Arg-MCA fluorescence | inhibition, % at 5.96 µM | 2,400 tested, under 10 active;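 active = average inhibition across replicates above the hit cutoff set in the earlier primary screen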;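 also: 0% = median of test compound wells and 100% = Z-Phe-Ala-diazomethylketone 1 µM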
# Target sequence (P07711 whole entry, looked up): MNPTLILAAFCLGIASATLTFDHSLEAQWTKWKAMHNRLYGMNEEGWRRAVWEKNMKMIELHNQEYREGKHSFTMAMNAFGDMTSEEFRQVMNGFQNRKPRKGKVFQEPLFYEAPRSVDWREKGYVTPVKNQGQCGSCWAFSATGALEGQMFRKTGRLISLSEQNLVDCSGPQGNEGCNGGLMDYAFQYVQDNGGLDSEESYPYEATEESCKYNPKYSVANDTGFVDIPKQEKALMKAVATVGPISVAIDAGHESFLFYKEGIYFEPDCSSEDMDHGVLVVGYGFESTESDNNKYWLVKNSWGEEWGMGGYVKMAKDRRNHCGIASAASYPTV
# * = called active by the depositor; . = not tested or not shown.
SMILES,Arrestin-AP2 inh,PfM18AAP inh-1,NRP1-CendR mod,sPLA2-III inh,Lipid droplet,m5-HT2A agonist,PfM18AAP inh-2,CTSL1 confirm
O=C(Nc1cccc(C(F)(F)F)c1)c1ccc(-c2ccc(F)c(F)c2)c2ccoc12,.,.,-2,-2,.,-1,.,.
Cc1ccc(-n2c(SCC(=O)Nc3ccc(S(=O)(=O)Nc4nccs4)cc3)nnc2-c2cccs2)cc1,.,.,.,-59,.,.,.,.
Cc1ccc(S(=O)(=O)NC(=O)Nc2ccc(N(C)C)cc2)cc1,54,43*,5,17,0,-8,-26,4
COC(=O)C1CN(Cc2cn(Cc3ccc(F)cc3)nn2)CCS(=O)(=O)N1Cc1ccccc1 (stereo not given),.,.,.,-4,.,.,.,.
Nc1ccccc1C(=O)NNc1c2ccccc2nc2ccccc12,0,4,-19,2,14,-5,.,.
O=C(CN1CC(=O)Oc2ccccc21)NCc1ccco1,-4,33*,-14,7,.,1,-16,0
Clc1ccccc1CN1CCSCC1,4,-14,-8,3,-17,6,.,.
COC[C@H]1CCCN1c1ccc2c(c1)OCCCN(C1CC1)S2(=O)=O,.,.,.,-1,.,.,.,.
Cc1nn(C)c(C)c1CNC(=O)Nc1cccc(Cl)c1,2,-4,-1,1,-2,-3,.,.
O=C(COc1cccc(C(F)(F)F)c1)N1CCN(c2ccc(O)cc2)CC1,13,33*,7,-3,-2,-4,-24,4
CCOC(=O)c1sc(NC(=O)CSc2ncn[nH]2)c(C#N)c1C,2,40*,0,-17,-3,-4,9,-6
N#CC1=C(N)SC(N)=C(C#N)C1Cc1ccccc1,6,43*,126,-6,.,0,-9,1
Cc1ccc(O)c(NC(=O)c2cc(-c3ccccc3Cl)on2)c1,-5,-6,-3,-11,2,2,.,.
NNc1nc(-c2ccccc2)c2cc(Br)ccc2n1,-25,35*,-10,12,0,7,-6,5
O=c1[nH]c(=O)n(C2OC(CO)C(O)C(O)C2O)cc1F (stereo not given),.,.,.,-1,.,.,.,.
Oc1c(C(c2ccccc2)N2CCCCC2)sc2ncnn12 (stereo not given),2,57*,10,-13,3,0,-26,-5
CC(=O)Nc1ccccc1OCC(=O)NC(C)c1ccccc1 (stereo not given),2,-19,0,-2,0,-2,.,.
CCOC(=O)NC1(NCC(C)C)Oc2ccccc2O1,38,66*,4,-1,-10,5,34*,1
COCCN(C(=O)COC(=O)/C=C/c1ccc(SC)cc1)c1c(N)n(Cc2ccccc2)c(=O)[nH]c1=O,43,.,8,-1,.,1,.,.
O=C(CCc1ccc(O)c(O)c1)NNC(=S)NCCc1ccccc1,20,68*,-7,5,3,5,30*,-1
O=C(CSc1nc2ccccc2s1)NNC(=O)Nc1ccc(Cl)c(Cl)c1,-3,52*,-1,-39,-19,2,-22,3
O=C(NNC(=O)c1ccc[nH]1)Nc1cccc(C(F)(F)F)c1,-4,53*,4,0,4,1,22,-5
Cc1ccc(NC(=O)c2cc(-n3cnnc3)ccc2Cl)c(C)c1,2,0,4,1,-16,-1,.,.
Cn1cc(P(=O)(N2CCOCC2)N2CCOCC2)cc1P(=S)(N1CCOCC1)N1CCOCC1,-33,37*,-1,-4,24,-1,-18,7
O=C(NCc1ccccc1)C1Cc2c(-c3ccc4c(c3)OCO4)ccnc2O1 (stereo not given),.,.,-1,-7,.,0,.,.
SMILES,Arrestin-AP2 inh,PfM18AAP inh-1,NRP1-CendR mod,sPLA2-III inh,Lipid droplet,m5-HT2A agonist,PfM18AAP inh-2,CTSL1 confirm
O=C(Nc1ncn[nH]1)c1ccc([N+](=O)[O-])cc1[N+](=O)[O-],19,44*,5,11,.,6,34*,1
COc1ccc2c(c1OC)C(=O)OC2CC(=O)c1ccc(O)c(O)c1 (stereo not given),3,43*,-39,-2,-3,-4,19,0
CCN1CCN(CCCNC(=O)c2ccc(NC(=O)C3=C(C)OCCS3)cc2)CC1,-1,-1,17,7,12,7,.,.
COc1ccc(C(C)=O)cc1Cn1c(C)c(C(=O)NCC(C)C)sc1=O,.,.,-1,3,.,-3,.,.
Cc1cccc(NC(=S)NCCc2ccccc2)n1,-39,38*,9,8,0,-5,10,1
O=C(CNC(=O)c1ccc(Br)cc1)OCC(=O)c1ccccc1,7,-7,10,2,0,5,.,.
CC(C)[C@@H]1NC(=O)[C@H]2C[C@@]3(c4ccccc4)c4ccccc4N[C@H]3N2C1=O,.,.,.,9,.,.,.,.
Cc1cccc(NC(=O)CSc2nc3[nH]ncc3c(=O)[nH]2)c1C,0,42*,1,9,-11,0,28,-4
Cc1cc(Nc2cc(Cl)cc(Cl)c2)cc(=O)n1-c1cc(Cl)cc(Cl)c1,.,.,.,1,.,.,.,.
Cc1ccc(C(C)C)c(OCC(=O)NNC(=O)Cn2[nH]c(=O)c3ccccc3c2=O)c1,1,.,-3,-8,.,-1,.,.
C=CCNC(=S)NNc1nc(N2CCCC2)nc(N2CCCC2)n1,-9,54*,0,18,.,6,20,0
CC1CCC/C(=N/Nc2nc3ccccc3s2)C1 (stereo not given),9,39*,5,8,18,0,-18,-4
Cc1cc2c(c(=O)o1)[C@@]1(C(=O)N(C)c3c(Br)cccc31)C1=C(CCCC1=O)O2,.,.,.,-4,.,.,.,.
Cc1ccc(C2NC(=O)c3c(sc(C)c3C)N2)c(O)c1 (stereo not given),12,35*,-8,-4,.,1,-24,-1
CCN=C1NC(CCc2ccccc2)C(C(=O)OC)=C(C)N1Cc1ccccc1C(F)(F)F (stereo not given),.,.,.,-7,.,.,.,.
Cc1ccc(C(=O)N(CC(=O)Nc2sc(C)c(C)c2C(N)=O)C2CCCC2)cc1,31,-2,1,-1,-4,-1,.,.
O=C(O)C(Cc1ccccc1)N1C(=O)/C(=C/C=C/c2ccco2)SC1=S (stereo not given),1,13,-179,1,10,2,.,.
CCC(C(=O)Nc1ccccc1N1CCCC1)c1ccccc1Cl (stereo not given),.,.,.,10,.,.,.,.
Cc1cc(NC(=O)CSc2nnc(-c3ccco3)o2)no1,18,47*,8,-6,-11,-3,-19,-2
O=C(CC1CC1)N[C@@H]1CC[C@@H](CCNS(=O)(=O)c2ccc(F)cc2)O[C@@H]1CO,.,.,5,5,.,2,.,.
C/C(=N\Nc1nc(Cl)c(Cl)cc1Cl)c1ccc(S(=O)(=O)NCc2ccco2)cc1,4,49*,-10,-3,0,-1,-54,7

# High-throughput results from PubChem.
